In assay [1] the test system is T47D. The assay is described as follows: Induction of apoptosis in human T47D cells assessed as caspase-3 activation. In kind it is functional, cell-based. Summed up: (§1)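 Cells grown in RPMI-1640 + 10% FCS, trypsinized, and resuspended at 0.65 × 10^6 cells/mL. Treated in 384-well plates with 0.005–10 µM final compound (1% DMSO) for 24 h. N-(Ac-DEVD)-N'-ethoxycarbonyl-R110 substrate was then added, and fluorescence (ex 485/em 525 nm) was read at 0 and 3 h. Activity is the net RFU ratio of test to control. EC50 from a sigmoidal fit at 50% maximal response; mean of ≥3 experiments ± SEM.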

The test system of assay [2] is HCT-116. The assay is described as follows: Induction of apoptosis in human HCT116 cells assessed as caspase-3 activation. In kind it is functional, cell-based. Summed up: as §1
Assay [3] deals with SNU-398. In words: Induction of apoptosis in human SNU398 cells assessed as caspase-3 activation. In kind it is functional, cell-based. In short, it runs like this: as §1
The subject of assay [4] is T47D. In words: Antiproliferation activity against human T47D cells. In kind it is functional. In short, it runs like this:
(§2)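 Cells in RPMI-1640 + 10% FCS, 5% CO2, 37 °C. Seeded at 4.4 × 10^4 cells/mL in 96-well plates and exposed to compound at 0.001–10 µM final (1% DMSO) for 48 h at 37 °C. Viability read by CellTiter-Glo luminescence. A 0.5 h plate gave the initial-cell baseline and untreated wells gave maximal proliferation. GI50 is the mean of ≥3 experiments ± SEM.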

Assay [5] concerns HCT-116. The assay is described as follows: Antiproliferation activity against human HCT116 cells. In kind it is functional. In short, it runs like this:
as §2

Assay [6] has as its system SNU-398. The assay is described as follows: Antiproliferation activity against human SNU398 cells. In kind it is functional. Summed up: as §2
For assay [7], the system named is T47D. The assay is described as follows: Induction of apoptosis in human T47D cells assessed as accumulation at S phase at […] after 24 hrs. In kind it is functional. Summed up:
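T47D cells treated with 50 nM compound, or DMSO as control, for 24 h or 48 h at 37 °C. Cells then stained with propidium iodide and analysed by flow cytometry for DNA-content histograms. Sub-diploid DNA content was taken to indicate apoptotic cells.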

Values joined by “and” are separate entries in the source; they are usually repeats but may differ in a detail not shown here. Identical values can stand only once.

We go through 20 compounds from ChEMBL document CHEMBL1140767, “Discovery and structure-activity relationship of N-phenyl-1H-pyrazolo[3,4-b]quinolin-4-amines as a new series of potent apoptosis inducers” (Bioorg Med Chem, 2008).

In general, EC50 refers to the concentration that produces a half-maximal response. As a reminder, the GI50 is the concentration at which growth is held to half of that of the control. Lower therefore signals greater sensitivity of the cells.

With `COc1ccc(Sc2c3ccccc3nc3c2c(C)nn3C)cc1`, the results for the EC50 in the assay on T47D [1], with HCT-116 [2] and with SNU-398 [3] were 5.47 µM, 6.67 µM and 4.99 µM, respectively.
For the compound `CC(=O)c1ccc(Nc2c3cccc(C)c3nc3c2c(C)nn3C)cc1`, the results for the 50% effective concentration (EC50) with T47D [1], with HCT-116 [2] and in the assay on SNU-398 [3] were 1.11 µM, 0.94 µM and 0.66 µM, respectively.
As for `CC(=O)c1cccc(Nc2c3c(nc4ccccc24)CCC3)c1`, the EC50 with T47D [1] was determined as 0.45 µM; in the assay with HCT-116 [2] it was 0.66 µM; in the assay on SNU-398 [3] it was 0.44 µM. Besides, the GI50 in the assay on T47D [4] came out at 0.56 µM; in the assay with HCT-116 [5] it was 0.5 µM; in the assay on SNU-398 [6], 0.17 µM.
Regarding `CC(=O)c1ccc(Nc2c3cc(C)ccc3nc3c2c(C)nn3C)cc1`, the EC50 with T47D [1], with HCT-116 [2] and in the assay with SNU-398 [3] was above 10 µM throughout.
With `CC(=O)c1ccc(Nc2c3ccccc3nc3c2c(C(C)C)nn3C)cc1`, the half-maximal effective concentration (EC50) with T47D [1], in the assay with HCT-116 [2] and in the assay with SNU-398 [3] was above 10 µM throughout.
With `COC(=O)c1ccc(Nc2c3ccccc3nc3c2c(C)nn3C)cc1`, the concentration for a half-maximal effect (EC50) in the assay with T47D [1] was found to be 0.54 µM; in the assay with HCT-116 [2], 0.67 µM; in the assay with SNU-398 [3], 0.27 µM.
On the same counts, the results for `Cc1nn(C)c2nc3ccccc3c(Nc3ccc(C(=O)C(C)C)cc3)c12` are 0.44 µM, 0.39 µM and 0.24 µM.
On the same counts, the results for `Cc1nn(C)c2nc3ccccc3c(Nc3ccc(C(=O)O)cc3)c12` are above 10 µM, above 10 µM and above 10 µM.
Consider `COc1ccc(Nc2c3ccccc3nc3[nH]nc(C)c23)cc1`, for which the EC50 in the assay with T47D [1], with HCT-116 [2] and in the assay on SNU-398 [3] was above 10 µM throughout. The GI50 with T47D [4], in the assay with HCT-116 [5] and in the assay with SNU-398 [6] was above 10 µM throughout.
For the compound `CCC(O)c1ccc(Nc2c3ccccc3nc3c2c(C)nn3C)cc1` (stereo not drawn), the EC50 was 0.14 µM in the assay on T47D [1], 0.33 µM with HCT-116 [2] and 0.053 µM in the assay with SNU-398 [3]. The concentration for 50% growth inhibition (GI50) with T47D [4] amounted to 0.59 µM; in the assay with HCT-116 [5], 0.93 µM; with SNU-398 [6], 0.14 µM.
For the compound `CC(=O)c1ccc(Nc2c3ccccc3nc3c2c(C)nn3C)cc1`, the EC50 in the assay on T47D [1] amounted to 0.52 µM; with HCT-116 [2] it was 0.66 µM; with SNU-398 [3] it was 0.27 µM.
`COC(=O)c1ccc(N(C)c2c3ccccc3nc3c2c(C)nn3C)cc1`: the results for the EC50 with T47D [1], in the assay with HCT-116 [2] and with SNU-398 [3] were 5.21 µM, 6.08 µM and 1.33 µM, respectively.
Consider `CCC(=O)c1ccc(Nc2c3ccccc3nc3c2c(C)nn3CC)cc1`, for which the EC50 with T47D [1] stood at 0.21 µM; in the assay on HCT-116 [2] it was 0.19 µM; with SNU-398 [3], 0.15 µM.
On to `CCC(=O)c1ccc(Nc2c3ccccc3nc3c2c(C)nn3C)cc1`, for which the EC50 in the assay on T47D [1] was 0.071 µM; with HCT-116 [2] it was 0.064 µM; in the assay on SNU-398 [3] it was 0.034 µM. The GI50 with T47D [4] stood at 0.026 µM; in the assay with HCT-116 [5], 0.042 µM; in the assay with SNU-398 [6] it was 0.016 µM. Further, the Activity in the assay on T47D [7] was 13.6% and 7.6% and 18.8%.
Take `Cc1nn(C)c2nc3ccccc3c(Nc3ccc(C(N)=O)cc3)c12`: the EC50 with T47D [1], in the assay with HCT-116 [2] and in the assay with SNU-398 [3] was above 10 µM in each case.
For the compound `CCC(=O)c1ccc(Nc2c3cccc([N+](=O)[O-])c3nc3c2c(C)nn3C)cc1`, the EC50 was determined as 0.51 µM in the assay with T47D [1], 0.48 µM in the assay with HCT-116 [2] and 0.27 µM in the assay with SNU-398 [3].
Consider `CC(=O)c1ccc(Oc2c3ccccc3nc3c2c(C)nn3C)cc1`, for which the EC50 with T47D [1], in the assay with HCT-116 [2] and with SNU-398 [3] was above 10 µM in each case.
`CC(=O)c1ccc(Nc2c3ccccc3nc3c2cnn3C)cc1`: the EC50 with T47D [1] stood at 1.15 µM; in the assay on HCT-116 [2] it was 1.36 µM; in the assay with SNU-398 [3], 0.73 µM.
On the same counts, the results for `COc1ccc(Nc2c3ccccc3nc3c2c(C)nn3C)cc1` are 1.01 µM, 1.25 µM and 0.48 µM.
On the same counts, the results for `COc1cccc(Nc2c3ccccc3nc3c2c(C)nn3C)c1` are 7.26 µM, above 10 µM and above 10 µM.
